Among the data in ChEMBL document CHEMBL4261585, “Synthesis of 1,2,3-triazole linked 4(3H)-Quinazolinones as potent antibacterial agents against multidrug-resistant Staphylococcus aureus” (Eur J Med Chem, 2018) are MIC, CC50 and selectivity ratio values, retold here.

Structures are written as SMILES. Converted amounts (≈) assume the structure as drawn. A value given as a limit tells only on which side of the number the result lay.

For series [1], the system named is Staphylococcus aureus. The series is described as follows: Antibacterial activity against Staphylococcus aureus ATCC 29213 after 16 to 18 hrs by CLSI method. It is filed as functional. In a few lines: (§1)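 Broth microdilution MIC per CLSI. A single colony from Mueller-Hinton agar is grown overnight in cation-supplemented Mueller-Hinton broth (37 °C, shaking, 18–24 h). Incubation is 37 °C for 16–18 h. MIC is the lowest concentration with no visible growth. Three independent runs, each in duplicate.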

The next series concerns Escherichia coli. The series is described as follows: Antibacterial activity against Escherichia coli ATCC 25922 after 16 to 18 hrs by CLSI method. It is filed as functional. In a few lines: as §1
A further series concerns Klebsiella pneumoniae. The series is described as follows: Antibacterial activity against Klebsiella pneumoniae ATCC BAA-1705 after 16 to 18 hrs by CLSI method. It is filed as functional. In a few lines:
as §1

A further series relates to Acinetobacter baumannii. The series can be described thus: Antibacterial activity against Acinetobacter baumannii BAA-1605 after 16 to 18 hrs by CLSI method. It is filed as functional. The method in brief:
as §1

In another series the test system is Pseudomonas aeruginosa. The series can be described thus: Antibacterial activity against Pseudomonas aeruginosa ATCC 27853 after 16 to 18 hrs by CLSI method. It is filed as functional. The method in brief:
as §1

The test system of series [2] is Mycolicibacterium fortuitum. The series can be described thus: Antimycobacterial activity against Mycobacterium fortuitum by pesto blue-dye based broth microdilution assay. It is filed as functional. A general note: In broth dilution the organism is exposed to a series of concentrations in liquid medium.
A further series has as its system Mycobacteroides chelonae. The series is described as follows: Antimycobacterial activity against Mycobacterium chelonae by pesto blue-dye based broth microdilution assay. It is filed as functional.
In series [3] the test system is Mycobacteroides abscessus. The series is described as follows: Antimycobacterial activity against Mycobacterium abscessus by pesto blue-dye based broth microdilution assay. It is filed as functional.
The subject of series [4] is Mycobacterium tuberculosis. The series can be described thus: Antimycobacterial activity against Mycobacterium tuberculosis H37Rv ATCC 27294 after 7 days by pesto blue-dye based broth microdilution assay. It is filed as functional. The settings on record: H37Rv ATCC 27294, 168 h. The method in brief: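 Broth microdilution in Middlebrook 7H9 with 10% ADC-Tween-80 (0.2% glycerol, 0.05% Tween-80). Compound is added from 10 mg/mL DMSO stocks as two-fold dilutions, 64–0.5 mg/L. Plates are incubated 7 days at 37 °C and read with PrestoBlue resazurin dye. MIC is the lowest concentration inhibiting visible growth, three replicates in duplicate.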

Series [5] can be described thus: Cytotoxicity against African green monkey Vero cells after 72 hrs by MTT assay. It is filed as cell-based. Conditions: chlorocebus sabaeus. In a few lines:
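Vero cells are seeded at ~10³ per well and held 24 h at 37 °C, 5% CO₂. Compound at 100–5 mg/L is then added for 72 h. MTT is added at […], and formazan is dissolved in DMSO and read at 540 nm. CC50 is the lowest concentration giving 50% loss of viability. Doxorubicin is the positive control. Triplicate experiments.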

The nature of series [6]: Selectivity index, ratio of CC50 for African green monkey Vero cells to MIC for Staphylococcus aureus ATCC 29213. It is filed as toxicity. The settings on record: read-out: Selectivity Index. The method in brief:
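Selectivity index is calculated as the Vero CC50 divided by the MIC against S. aureus ATCC 29213. CC50 comes from a 72 h MTT assay at 100–5 mg/L. MIC comes from CLSI broth microdilution at ~10⁶ CFU/mL, 37 °C, 16–18 h.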

For series [7], the system named is Staphylococcus aureus. The series can be described thus: Antibacterial activity against vancomycin-resistant Staphylococcus aureus VRS1 by CLSI method. It is filed as functional. In a few lines: (§2)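 Broth microdilution to CLSI. A single colony from Mueller-Hinton agar is grown overnight in cation-supplemented MHB at 37 °C with shaking, 18–24 h. Levofloxacin is the reference. MIC is the lowest concentration with no visible growth, from three independent runs in duplicate.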

The subject of series [8] is Staphylococcus aureus. The series is described as follows: Antibacterial activity against vancomycin-resistant Staphylococcus aureus VRS4 by CLSI method. It is filed as functional. The method in brief: as §2
Series [9] has as its system Staphylococcus aureus. The series can be described thus: Antibacterial activity against vancomycin-resistant Staphylococcus aureus VRS12 by CLSI method. It is filed as functional. The method in brief:
as §2

`N#Cc1ccc(/C=C/c2nc3ccccc3c(=O)n2-c2cccc(OCc3cn(-c4ccc(Cl)cc4)nn3)c2)cc1`: the MIC against Staphylococcus aureus [1] is 0.5 µg/mL (≈ 0.898 µM); against Escherichia coli, greater than 64 µg/mL; in the series on Klebsiella pneumoniae, greater than 64 µg/mL; in the series on Acinetobacter baumannii, greater than 64 µg/mL; with Pseudomonas aeruginosa, greater than 64 µg/mL; in series [2], greater than 64 µg/mL. For the same molecule, the MIC (with Mycobacteroides chelonae; in [3]; in [4]) was greater than 64 µg/mL in each case. Moreover, the 50% cytotoxic concentration (CC50) at 72 h in series [5] amounted to 20 µg/mL (≈ 35.9 µM). In series [6], the selectivity ratio came to 40.

`N#Cc1ccc(/C=C/c2nc3ccccc3c(=O)n2-c2cccc(OCc3cn(-c4ccc(C(F)(F)F)cc4)nn3)c2)cc1`: the MIC is 4 µg/mL (≈ 6.77 µM) against Staphylococcus aureus [1]; greater than 64 µg/mL with Escherichia coli; greater than 64 µg/mL in the series with Klebsiella pneumoniae; greater than 64 µg/mL in the series on Acinetobacter baumannii; greater than 64 µg/mL in the series on Pseudomonas aeruginosa; greater than 64 µg/mL in series [2]. Also, the MIC (against Mycobacteroides chelonae; in series [3]; in series [4]) was greater than 64 µg/mL throughout.

Turning to `Cc1cc([N+](=O)[O-])ccc1-n1cc(COc2cccc(-n3c(C)nc4ccccc4c3=O)c2)nn1`, the MIC (against Staphylococcus aureus [1]; in the series with Escherichia coli; with Klebsiella pneumoniae; with Acinetobacter baumannii; in the series on Pseudomonas aeruginosa; in [2]) was greater than 64 µg/mL each time. Also, the MIC against Mycobacteroides chelonae was greater than 64 µg/mL; in series [3], greater than 64 µg/mL; in series [4] it was 32 µg/mL (≈ 68.3 µM).

On to `N#Cc1ccc(/C=C/c2nc3ccccc3c(=O)n2-c2cccc(OCc3cn(Cc4cccc(Br)c4)nn3)c2)cc1`, for which the MIC in the series with Staphylococcus aureus [1] was 0.5 µg/mL (≈ 0.812 µM); in the series with Escherichia coli it was greater than 64 µg/mL; in the series on Klebsiella pneumoniae, greater than 64 µg/mL; in the series with Acinetobacter baumannii, greater than 64 µg/mL; against Pseudomonas aeruginosa, greater than 64 µg/mL; in [2], greater than 64 µg/mL. The minimum inhibitory concentration (MIC) (in the series with Mycobacteroides chelonae; in series [3]; in [4]) was greater than 64 µg/mL in each case.

Consider `Cc1nc2ccccc2c(=O)n1-c1cccc(OCc2cn(-c3ccc(C(=O)O)cc3)nn2)c1`, for which the MIC (with Staphylococcus aureus [1]; against Escherichia coli; in the series on Klebsiella pneumoniae; in the series with Acinetobacter baumannii; with Pseudomonas aeruginosa; in [2]) was greater than 64 µg/mL in each case. Moreover, the MIC (in the series on Mycobacteroides chelonae; in [3]; in [4]) was greater than 64 µg/mL each time.

Consider `CN[C@H](CC(C)C)C(=O)N[C@H]1C(=O)N[C@@H](CC(N)=O)C(=O)N[C@H]2C(=O)N[C@H]3C(=O)N[C@H](C(=O)N[C@H](C(=O)O)c4cc(O)cc(O)c4-c4cc3ccc4O)[C@H](O)c3ccc(c(Cl)c3)Oc3cc2cc(c3O[C@@H]2O[C@H](CO)[C@@H](O)[C@H](O)[C@H]2O[C@H]2C[C@](C)(N)[C@H](O)[C@H](C)O2)Oc2ccc(cc2Cl)[C@H]1O` [VANCOMYCIN], for which the MIC in the series on Staphylococcus aureus [7], with Staphylococcus aureus [8] and in the series with Staphylococcus aureus [9] was greater than 64 µg/mL each time.

Turning to `Cc1cccc2c(=O)n(-c3cccc(OCc4cn(-c5cccc(Cl)c5)nn4)c3)c(C)nc12`, the minimum inhibitory concentration (MIC) (in the series on Staphylococcus aureus [1]; in the series with Escherichia coli; in the series on Klebsiella pneumoniae; with Acinetobacter baumannii; against Pseudomonas aeruginosa; in [2]) was greater than 64 µg/mL throughout. The MIC (in the series on Mycobacteroides chelonae; in [3]; in [4]) was greater than 64 µg/mL in each case.

As to `Cc1cc(-n2cc(COc3cccc(-n4c(C)nc5ccccc5c4=O)c3)nn2)cc(C)c1C`, the minimal inhibitory concentration (MIC) (in the series on Staphylococcus aureus [1]; in the series on Escherichia coli; in the series on Klebsiella pneumoniae; with Acinetobacter baumannii; against Pseudomonas aeruginosa; in series [2]) was greater than 64 µg/mL in each case. Besides, the MIC (in the series with Mycobacteroides chelonae; in series [3]; in series [4]) was greater than 64 µg/mL in each case.

`Cc1nc2ccccc2c(=O)n1-c1cccc(OCc2cn(-c3cccc(C(=O)O)c3)nn2)c1`: the MIC (with Staphylococcus aureus [1]; against Escherichia coli; against Klebsiella pneumoniae; with Acinetobacter baumannii; with Pseudomonas aeruginosa; in series [2]) was greater than 64 µg/mL each time. Moreover, the MIC (against Mycobacteroides chelonae; in series [3]; in series [4]) was greater than 64 µg/mL in each case.

Regarding `Cc1ccc(-n2cc(COc3cccc(-n4c(C)nc5ccccc5c4=O)c3)nn2)cc1[N+](=O)[O-]`, the MIC (against Staphylococcus aureus [1]; in the series on Escherichia coli; in the series on Klebsiella pneumoniae; against Acinetobacter baumannii; against Pseudomonas aeruginosa; in series [2]) was greater than 64 µg/mL each time. The MIC (in the series on Mycobacteroides chelonae; in [3]; in [4]) was greater than 64 µg/mL each time.

With `Cc1ccc(C)c(OCc2cn(-c3cccc(-n4c(C)nc5ccccc5c4=O)c3)nn2)c1`, the MIC (in the series on Staphylococcus aureus [1]; against Escherichia coli; against Klebsiella pneumoniae; in the series on Acinetobacter baumannii; with Pseudomonas aeruginosa; in series [2]) was greater than 64 µg/mL throughout. The MIC (against Mycobacteroides chelonae; in series [3]; in series [4]) was greater than 64 µg/mL each time.

With `Cc1nc2ccccc2c(=O)n1-c1cccc(OCc2cn(-c3ccc(F)c(Cl)c3)nn2)c1`, the MIC (with Staphylococcus aureus [1]; with Escherichia coli; against Klebsiella pneumoniae; in the series on Acinetobacter baumannii; against Pseudomonas aeruginosa; in [2]) was greater than 64 µg/mL each time. Further, the minimum inhibitory concentration (MIC) (against Mycobacteroides chelonae; in [3]; in [4]) was greater than 64 µg/mL in each case.

Turning to `Cc1nc2ccccc2c(=O)n1-c1cccc(OCc2cn(-c3ccc(Cl)cc3)nn2)c1`, the MIC (against Staphylococcus aureus [1]; against Escherichia coli; with Klebsiella pneumoniae; against Acinetobacter baumannii; against Pseudomonas aeruginosa; in series [2]) was greater than 64 µg/mL in each case. In addition, the MIC (against Mycobacteroides chelonae; in [3]; in series [4]) was greater than 64 µg/mL each time.

For the molecule `N#Cc1ccc(/C=C/c2nc3ccccc3c(=O)n2-c2cccc(-n3cc(-c4ccccc4)nn3)c2)cc1`, the MIC (with Staphylococcus aureus [1]; with Escherichia coli; against Klebsiella pneumoniae; in the series on Acinetobacter baumannii; in the series with Pseudomonas aeruginosa; in [2]) was greater than 64 µg/mL each time. Moreover, the MIC (in the series with Mycobacteroides chelonae; in series [3]; in series [4]) was greater than 64 µg/mL in each case.

Turning to `N#Cc1ccc(/C=C/c2nc3ccccc3c(=O)n2-c2cccc(OCc3cn(Cc4ccc([N+](=O)[O-])cc4)nn3)c2)cc1`, the MIC was 2 µg/mL (≈ 3.44 µM) against Staphylococcus aureus [1]; greater than 64 µg/mL with Escherichia coli; greater than 64 µg/mL in the series with Klebsiella pneumoniae; greater than 64 µg/mL in the series on Acinetobacter baumannii; greater than 64 µg/mL in the series with Pseudomonas aeruginosa; greater than 64 µg/mL in series [2]. Moreover, the MIC (against Mycobacteroides chelonae; in series [3]; in [4]) was greater than 64 µg/mL throughout.

As for `COc1cc(-n2cc(COc3cccc(-n4c(C)nc5ccccc5c4=O)c3)nn2)cc(OC)c1OC`, the MIC (against Staphylococcus aureus [1]; against Escherichia coli; against Klebsiella pneumoniae; in the series on Acinetobacter baumannii; in the series on Pseudomonas aeruginosa; in series [2]) was greater than 64 µg/mL in each case. Besides, the MIC (in the series on Mycobacteroides chelonae; in series [3]; in [4]) was greater than 64 µg/mL in each case.

Take `Cc1cccc(-n2cc(COc3cccc(-n4c(C)nc5ccccc5c4=O)c3)nn2)c1`: the MIC (with Staphylococcus aureus [1]; in the series with Escherichia coli; against Klebsiella pneumoniae; against Acinetobacter baumannii; with Pseudomonas aeruginosa; in [2]) was greater than 64 µg/mL throughout. Moreover, the MIC (in the series with Mycobacteroides chelonae; in series [3]; in series [4]) was greater than 64 µg/mL each time.

On to `Cc1nc2ccccc2c(=O)n1-c1cccc(OCc2cn(-c3ccc(O)cc3)nn2)c1`, for which the MIC (in the series with Staphylococcus aureus [1]; against Escherichia coli; in the series with Klebsiella pneumoniae; in the series with Acinetobacter baumannii; against Pseudomonas aeruginosa; in [2]) was greater than 64 µg/mL throughout. Moreover, the minimal inhibitory concentration (MIC) against Mycobacteroides chelonae was greater than 64 µg/mL; in [3], greater than 64 µg/mL; in series [4] it was 64 µg/mL (≈ 150 µM).

Broadly, the MIC is the smallest concentration in the dilution series that meets the test's criterion for growth inhibition. For orientation: CC50 means the concentration that lowers cell viability or growth by half.
